The results in this text go back to ChEMBL document CHEMBL1139241, “Structure-activity relationship studies of a new series of imidazo[2,1-f]purinones as potent and selective A(3) adenosine receptor antagonists” (Bioorg Med Chem, 2008).

One experiment addresses T1, Adenosine receptor A2b (Homo sapiens, UniProt P29275).
T1 sequence (P29275 whole entry): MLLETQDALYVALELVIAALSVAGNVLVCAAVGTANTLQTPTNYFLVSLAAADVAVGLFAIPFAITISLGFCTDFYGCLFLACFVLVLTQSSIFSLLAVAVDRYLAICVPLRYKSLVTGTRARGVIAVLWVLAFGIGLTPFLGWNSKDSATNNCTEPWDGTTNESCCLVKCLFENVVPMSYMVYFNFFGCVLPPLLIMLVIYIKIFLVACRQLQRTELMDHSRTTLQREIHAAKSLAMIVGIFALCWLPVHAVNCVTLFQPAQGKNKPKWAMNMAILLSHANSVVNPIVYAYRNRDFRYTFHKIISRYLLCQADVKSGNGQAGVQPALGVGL
The experiment is described as follows: Antagonist activity at human cloned adenosine A2B cells expressed in CHO cells assessed as inhibition of NECA-stimulated cAMP production. It counts as functional, cell-based. The method, boiled down: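 CHO cells with human A2B receptor, trypsin-detached, 1×10^6 cells/assay, in buffered salt medium pH 7.4 with 2 IU/ml adenosine deaminase and Ro 20-1724, preincubated 10 min at 37 °C. Antagonism of 100 nM NECA-stimulated cAMP. Stopped with cold 6% TCA, ether-extracted, cAMP measured by [3H]cAMP competition protein binding. IC50 from sigmoid nonlinear regression, n = 4, mean ± SEM.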
For orientation: cAMP levels reflect the balance of adenylyl cyclase and phosphodiesterase activity.

The next experiment concerns the target T2, Adenosine receptor A1 (Homo sapiens, UniProt P30542).
T2 sequence (P30542 whole entry): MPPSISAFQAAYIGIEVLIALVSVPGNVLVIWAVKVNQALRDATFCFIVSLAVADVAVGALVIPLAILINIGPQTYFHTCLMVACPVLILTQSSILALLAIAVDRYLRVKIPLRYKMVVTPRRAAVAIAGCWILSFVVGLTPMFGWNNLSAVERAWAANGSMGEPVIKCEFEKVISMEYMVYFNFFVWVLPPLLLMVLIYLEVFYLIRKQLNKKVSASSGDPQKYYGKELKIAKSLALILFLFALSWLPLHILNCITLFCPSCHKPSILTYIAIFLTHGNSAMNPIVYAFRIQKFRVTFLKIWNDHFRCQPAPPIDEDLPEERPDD
The experiment is described as follows: Displacement of [3H]DPCPX from human cloned adenosine A1 receptor expressed in CHO cells. It counts as cell-based.

Another experiment deals with Adenosine receptor A2a (Homo sapiens, UniProt P29274). The experiment is described as follows: Displacement of [3H]ZM241385 from human cloned adenosine A2A receptor expressed in CHO cells. It counts as cell-based. (In general: Loss of bound radioactivity is the signal in a displacement assay; it reports binding, not function.)
The target in another experiment is T3, Adenosine receptor A3 (Homo sapiens, UniProt P0DMS8).
T3 sequence (P0DMS8 whole entry): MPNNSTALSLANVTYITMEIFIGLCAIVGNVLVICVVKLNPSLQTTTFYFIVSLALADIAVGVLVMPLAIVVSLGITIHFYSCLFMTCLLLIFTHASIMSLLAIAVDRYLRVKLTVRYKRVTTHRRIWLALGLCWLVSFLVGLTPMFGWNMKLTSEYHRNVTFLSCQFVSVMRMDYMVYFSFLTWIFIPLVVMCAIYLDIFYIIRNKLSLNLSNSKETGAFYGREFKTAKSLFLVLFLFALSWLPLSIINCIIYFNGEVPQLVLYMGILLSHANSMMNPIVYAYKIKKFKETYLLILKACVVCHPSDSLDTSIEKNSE
The experiment is described as follows: Displacement of [3H]MRE3008F20 from human cloned adenosine A3 receptor expressed in CHO cells. It counts as cell-based.

Chain of Adenosine receptor A2a (P29274 whole entry): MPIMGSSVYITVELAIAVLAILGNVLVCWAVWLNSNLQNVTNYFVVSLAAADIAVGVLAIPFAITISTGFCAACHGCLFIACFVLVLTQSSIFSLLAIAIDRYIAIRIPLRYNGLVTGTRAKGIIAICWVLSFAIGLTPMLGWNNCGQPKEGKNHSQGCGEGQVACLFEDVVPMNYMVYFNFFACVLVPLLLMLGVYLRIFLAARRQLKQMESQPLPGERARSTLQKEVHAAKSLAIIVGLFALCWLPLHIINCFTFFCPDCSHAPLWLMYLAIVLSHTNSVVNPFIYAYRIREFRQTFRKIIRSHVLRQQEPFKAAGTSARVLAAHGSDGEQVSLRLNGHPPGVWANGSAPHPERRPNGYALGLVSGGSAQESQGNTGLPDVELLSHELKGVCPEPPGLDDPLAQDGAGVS

As a reminder, the IC50 is the concentration that inhibits the measured activity by half. With `CCCn1c(=O)c2c(nc3[nH]c(-c4ccc(OC)cc4)cn32)n(Cc2ccccc2)c1=O`, the IC50 on Adenosine receptor A2b is > 1000 nM.

Take `CCCn1c(=O)c2c(nc3[nH]c(-c4ccc(-c5ccccc5)cc4)cn32)n(Cc2ccccc2)c1=O`: the IC50 on Adenosine receptor A2b is > 1000 nM.

Regarding `CCCn1c(=O)c2c(nc3n2CC(c2ccccc2)=C3)n(Cc2ccccc2)c1=O`, the IC50 on Adenosine receptor A2b was > 1000 nM.

For `CCCn1c(=O)c2c(nc3[nH]c(-c4ccc(F)cc4)cn32)n(Cc2ccccc2)c1=O`, the IC50 on Adenosine receptor A2b was > 1000 nM.

For `CCCn1c(=O)c2c(nc3[nH]c(-c4ccccc4)cn32)n(Cc2ccccc2)c1=O`, on Adenosine receptor A2b, the IC50 was > 1000 nM.

Usually Ki stands for the dissociation constant of the complex between target and ligand, obtained from inhibition or displacement. For `CCCn1c(=O)c2c(nc3[nH]c(C)cn32)n(Cc2ccncc2)c1=O`, the Ki is > 1000 nM on Adenosine receptor A1, > 1000 nM on Adenosine receptor A2a and 141 nM on Adenosine receptor A3. Also, the IC50 at Adenosine receptor A2b was > 1000 nM.

Regarding `C=CCn1c(=O)c2c(nc3[nH]c(C)cn32)n(Cc2ccccc2)c1=O`, the Ki on Adenosine receptor A1 was > 1000 nM; on Adenosine receptor A2a, > 1000 nM; at Adenosine receptor A3, 5.13 nM. On Adenosine receptor A2b, the IC50 is > 1000 nM.

Turning to `Cc1cn2c(nc3c2c(=O)n(CCO)c(=O)n3Cc2ccccc2)[nH]1`, the values for the Ki at Adenosine receptor A1, at Adenosine receptor A2a and at Adenosine receptor A3 were > 1000 nM, > 1000 nM and 38 nM, respectively. On Adenosine receptor A2b, the concentration for half-maximal inhibition (IC50) is > 1000 nM.

As for `Cc1cn2c(nc3c2c(=O)n(CCN(C)C)c(=O)n3Cc2ccccc2)[nH]1`, the Ki is > 1000 nM at Adenosine receptor A1, > 1000 nM at Adenosine receptor A2a and 98 nM at Adenosine receptor A3. At Adenosine receptor A2b, the half-maximal inhibitory concentration (IC50) was > 1000 nM.

Regarding `CCn1c(C)cn2c3c(=O)[nH]c(=O)n(Cc4ccccc4)c3nc12`, the Ki on Adenosine receptor A1, at Adenosine receptor A2a and at Adenosine receptor A3 was > 1000 nM in each case. Further, at Adenosine receptor A2b, the IC50 was > 1000 nM.

As for `CCCn1c(=O)c2c(nc3[nH]c(C)cn32)n(Cc2cccnc2)c1=O`, the figures for the Ki on Adenosine receptor A1, on Adenosine receptor A2a and on Adenosine receptor A3 were > 1000 nM, > 1000 nM and 57 nM, respectively. Besides, the IC50 on Adenosine receptor A2b was > 1000 nM.

Turning to `CCCn1c(=O)c2c(nc3[nH]c(C)cn32)n(Cc2ccccn2)c1=O`, the Ki is > 1000 nM at Adenosine receptor A1, > 1000 nM at Adenosine receptor A2a and 34 nM at Adenosine receptor A3. The IC50 at Adenosine receptor A2b is > 1000 nM.

For the molecule `Cc1cn2c(nc3c2c(=O)n(CCCO)c(=O)n3Cc2ccccc2)[nH]1`, the Ki is > 1000 nM on Adenosine receptor A1, > 1000 nM on Adenosine receptor A2a and 110 nM on Adenosine receptor A3. In addition, the IC50 on Adenosine receptor A2b is > 1000 nM.

As to `CCOC(=O)Cn1c(=O)c2c(nc3[nH]c(C)cn32)n(Cc2ccccc2)c1=O`, the Ki was > 1000 nM on Adenosine receptor A1, > 1000 nM on Adenosine receptor A2a and 20 nM on Adenosine receptor A3. Further, the IC50 at Adenosine receptor A2b was > 1000 nM.

In the case of `CC(=O)Cn1c(=O)c2c(nc3[nH]c(C)cn32)n(Cc2ccccc2)c1=O`, the Ki at Adenosine receptor A1 was > 1000 nM; on Adenosine receptor A2a, > 1000 nM; on Adenosine receptor A3, 182 nM. Moreover, on Adenosine receptor A2b, the IC50 is > 1000 nM.

On to `Cn1c(=O)c2c(nc3[nH]c(-c4ccccc4)cn32)n(C)c1=O`, for which the Ki at Adenosine receptor A1, at Adenosine receptor A2a and on Adenosine receptor A3 was > 1000 nM in each case. Moreover, the IC50 at Adenosine receptor A2b was > 1000 nM.

`CCCn1c(=O)c2c(nc3n(CC)c(C)cn23)n(Cc2ccccc2)c1=O`: the Ki is > 1000 nM at Adenosine receptor A1, > 1000 nM at Adenosine receptor A2a and 200 nM at Adenosine receptor A3. The IC50 at Adenosine receptor A2b is > 1000 nM.

As to `C#CCn1c(=O)c2c(nc3[nH]c(C)cn32)n(Cc2ccccc2)c1=O`, the Ki was > 1000 nM on Adenosine receptor A1, > 1000 nM on Adenosine receptor A2a and 15 nM at Adenosine receptor A3. At Adenosine receptor A2b, the IC50 was > 1000 nM.

On to `Cc1cn2c3c(=O)[nH]c(=O)n(Cc4ccccc4)c3nc2n1C(C)CO` (stereo not given), for which the Ki on Adenosine receptor A1, on Adenosine receptor A2a and on Adenosine receptor A3 was > 1000 nM throughout. Further, the IC50 on Adenosine receptor A2b is > 1000 nM.

Regarding `Cc1cn2c(nc3c2c(=O)[nH]c(=O)n3Cc2ccccc2)[nH]1`, the Ki was > 1000 nM on Adenosine receptor A1, > 1000 nM at Adenosine receptor A2a and 148 nM at Adenosine receptor A3. In addition, on Adenosine receptor A2b, the IC50 was > 1000 nM.
